Experimental data published in ChEMBL document CHEMBL1124340, “Acyclic analogues of 3'-azido-3'-deoxythymidine as potential antiviral agents. Nucleoside synthesis by Michael addition” (J Med Chem, 1989).
Activity calls are given as the source filed them. The rule behind the calls is not given here.

Assays:
[1] = Toxicity in Vero (African green monkey) cells at concentration 100 uM; compound found nontoxic; conditions: chlorocebus aethiops, in vitro
Vero [2] = experiment: In vitro inhibitory activity against HSV-2 in vero cells of african green monkey at concentration 100 uM; Inactive; format: functional, cell-based; conditions: Chlorocebus sabaeus
Vero [3] = experiment: In vitro inhibitory activity against HSV-1 in vero cells of african green monkey at concentration 100 uM; Inactive; format: functional, cell-based; conditions: Chlorocebus sabaeus
Homo sapiens = organism: Homo sapiens; experiment: In vitro inhibitory activity against HIV-1 in human peripheral blood mononuclear cells at concentration 100 uM; Inactive; format: functional
How it was run: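 Mitogen-stimulated PBM cells, three days old (10⁶ cells/mL), came from hepatitis- and HIV-1-seronegative donors. They were infected with HIV-1 strain LAV at about 100 TCID₅₀/mL. Compounds were added about 45 min post-infection and tested up to 100 μM. On day 5 the supernatant was clarified, virus pelleted, and reverse transcriptase activity measured. Cells came from three donors.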

Vero [4] = experiment: In vitro inhibitory activity against HSV-1 in Vero (African green monkey) cells at concentration 100 uM; Inactive; conditions: Chlorocebus sabaeus
Vero [5] = experiment: In vitro inhibitory activity against HSV-1 in vero cells in african green monkey at concentration 100 uM; Inactive; format: functional, cell-based; conditions: Chlorocebus sabaeus
Vero [6] = experiment: In vitro inhibitory activity against HSV-2 in vero cells in african green monkey at concentration 100 uM; Inactive; format: functional, cell-based; conditions: Chlorocebus sabaeus
[7] = Toxicity in Vero (African green monkey) cells at concentration 100 uM; compound found nontoxic; conditions: chlorocebus aethiops, in vitro; remark: listed apart in the source
Vero [8] = experiment: In vitro inhibitory activity against HSV-2 in Vero (African green monkey) cells at concentration 100 uM; Inactive; conditions: Chlorocebus sabaeus
Vero [9] = experiment: In vitro inhibitory activity against HSV-1 in vero cells in african green monkey at concentration 100 uM; IA is inactive.; format: functional, cell-based; conditions: Chlorocebus sabaeus
Vero [10] = experiment: In vitro inhibitory activity against HSV-2 in vero cells of african green monkey at concentration 100 uM; IA is inactive.; format: functional, cell-based; conditions: Chlorocebus sabaeus
[11] = Toxicity in Vero (African green monkey) cells at concentration 100 uM; compound was found nontoxic; conditions: chlorocebus aethiops, in vitro

SMILES	Toxicity [1]	Activity (Vero [2])	Activity (Vero [3])	Activity (Homo sapiens)	Activity (Vero [4])	Activity (Vero [5])	Activity (Vero [6])	Toxicity [7]	Activity (Vero [8])	Activity (Vero [9])	Activity (Vero [10])	Toxicity [11]
COC(=O)/C=C/n1cc(C)c(=O)[nH]c1=O	Non-toxic	inactive	inactive	–	–	–	–	–	–	–	–	–
Cc1cn(C(CCN=[N+]=[N-])OCCO)c(=O)[nH]c1=O (stereo not drawn)	–	–	–	inactive	inactive	inactive	inactive	Non-toxic	inactive	–	–	–
Cc1cn(C(CCO)SCCO)c(=O)[nH]c1=O (stereo not drawn)	–	–	–	inactive	–	–	–	–	–	No activity	No activity	Non-toxic
COC(=O)COC(CC(=O)OC)n1cc(C)c(=O)[nH]c1=O (stereo not drawn)	–	–	–	inactive	inactive	inactive	inactive	Non-toxic	inactive	–	–	–
COC(=O)CC(SCCO)n1cc(C)c(=O)[nH]c1=O (stereo not drawn)	Non-toxic	inactive	inactive	–	–	–	–	–	–	–	–	–
Cc1cn(C(CCO)OCCO)c(=O)[nH]c1=O (stereo not drawn)	–	–	–	inactive	inactive	inactive	inactive	Non-toxic	inactive	–	–	–
